# This is a sample that favours compounds with a hit; in the whole collection about 2.5% have one here.
# NadD block: NadD (S. aureus) enzyme inhibition; 360,000 compounds, 0.78% hits; purified NadD enzyme, colorimetric absorbance read-out; inhibition, % at 20 µM; in the data active = inhibition above about 26%
# GRK2 inh: inhibitors of human GRK2 displacing RNA aptamer. P25098. bead flow cytometry, FAM-aptamer displacement from GRK2. inhibition of aptamer binding, % at 10 µM. 330,000 compounds, 0.59% hits;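 active = inhibition of aptamer binding above 40%, roughly 3 SD of noise, on plates passing a quality check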;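 also: median bead fluorescence of bound FAM aptamer so fluorescent compounds give negative values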
# Target sequence (P25098 whole entry, looked up): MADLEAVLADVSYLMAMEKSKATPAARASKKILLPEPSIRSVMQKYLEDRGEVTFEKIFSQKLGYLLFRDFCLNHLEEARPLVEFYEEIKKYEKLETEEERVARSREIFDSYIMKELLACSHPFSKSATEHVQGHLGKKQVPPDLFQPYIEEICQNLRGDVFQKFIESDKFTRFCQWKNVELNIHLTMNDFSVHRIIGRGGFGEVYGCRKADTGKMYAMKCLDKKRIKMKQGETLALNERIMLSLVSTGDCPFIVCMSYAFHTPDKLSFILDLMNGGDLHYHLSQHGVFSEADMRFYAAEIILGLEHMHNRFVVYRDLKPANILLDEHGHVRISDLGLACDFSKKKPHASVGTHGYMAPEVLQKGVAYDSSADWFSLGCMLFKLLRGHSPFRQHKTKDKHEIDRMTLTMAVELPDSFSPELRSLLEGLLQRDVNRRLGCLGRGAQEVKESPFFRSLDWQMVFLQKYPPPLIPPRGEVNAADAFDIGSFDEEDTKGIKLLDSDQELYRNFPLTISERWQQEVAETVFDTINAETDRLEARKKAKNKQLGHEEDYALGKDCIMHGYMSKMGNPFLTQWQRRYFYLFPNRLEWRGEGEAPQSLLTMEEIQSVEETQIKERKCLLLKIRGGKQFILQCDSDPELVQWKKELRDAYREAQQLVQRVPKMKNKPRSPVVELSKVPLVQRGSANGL
# Beta2AR agonist: activates human beta-2 adrenergic receptor causing internalization; P07550; Am2.2-beta2AR cells, FAP receptor internalization, flow cytometry; response, % (no concentration beside the values); 340,000 compounds, 0.43% hits; AID 504454;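 active = response above a set limit, near 3 SD of response in nonfluorescent compounds, cut at about 42% in these data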
# SENP1 inh: inhibitors of human SENP1 SUMO protease catalytic domain; Q9P0U3; recombinant SENP1 catalytic domain, CyPet-SUMO1-YPet FRET cleavage; inhibition, % at 10 µM; 360,000 compounds, 0.21% hits; AID 624204;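 active = inhibition at least 30% at 10 µM, raw YFP signal under a set limit, fluorescence ratio 0.5 to 1.5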;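 also: 0% = enzyme with DMSO and 100% = no enzyme wells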
#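 Material: hSENP1 catalytic domain, recombinant; medium: Tris pH 8 with BME, BSA, NP40 and catalase; compound: single concentration of 10 µM compound, 0.5% DMSO final; technique: FRET read of cyan and yellow fluorescence; timing: 50 min enzyme reaction, room temperature, light-protected; reagent: SFCypet-SUMO1-SFYpet substrate at 25 nM; control set: no-enzyme low, enzyme-DMSO high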
# ABHD5-PLIN5 inh: ABHD5-PLIN5 protein interaction inhibition; Q00G26+Q8WTS1; Split G. princeps luciferase complementation, luminescence, 4 h; inhibition, % at 4 µM; 360,000 compounds, 0.78% hits;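 active = inhibition above the mean inhibition across every tested compound plus 3 SD, cut at about 22% in these data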;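 also: 0% = DMSO only wells and the 100% control is not disclosed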
# B2AR ag CP1: activates human beta-2 adrenergic receptor | AID 540358 | percent response (surface receptor), % at 10 µM | 1,100 compounds, 25% hits | shares compounds with Beta2AR agonist | Am2.2-beta2AR cells, FAP surface receptor, flow cytometry; stronger effect = lower value;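 active = surface receptor percent response at or below 58%, roughly 3 SD from nonfluorescent compounds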
# B2AR FAP counter: counter-screen for beta-2AR agonists: fluorescence in Am2.2 cells; calls only at 10 µM; AID 588765; 1,100 tested, under 10 active; FAP fluorogen flow cytometry, fluorescence counterscreen; stronger effect = lower value; shares compounds with Beta2AR agonist;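 active = percent response below a set limit in fluorescence channel 1 and below 50% in channel 8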
# * marks the source's active call; other numbers are inactive results; i = inactive; . = no result given.
SMILES,NadD block,GRK2 inh,Beta2AR agonist,SENP1 inh,ABHD5-PLIN5 inh,B2AR ag CP1,B2AR FAP counter
O=C(c1ccc(Cl)c(S(=O)(=O)N2CCCCC2)c1)N1CCN(Cc2ccccc2)CC1,6,2,-1,-1,-10,.,.
CCOC(=O)CC(NC(=O)CCS(=O)(=O)c1ccc2c(c1)n(C)c(=O)c(=O)n2C)c1ccc(C)cc1 (centres undefined),-1,1,-12,-1,-1,.,.
O=C(NCCCn1ccnc1)c1ccc(C(F)(F)F)cc1,-3,0,1,1,0,.,.
CCC(C)(C)c1ccc(OCCCC[n+]2cccc(C)c2C)c(C(C)(C)CC)c1,7,.,56*,7,13,88,i
O=C(C(c1ccccc1)N1CCOCC1)N1CCOCC1 (centres undefined),-8,0,2,1,-4,.,.
COc1ccc(C(OCC(O)CNC(C)c2ccccc2)c2ccc(OC)cc2)cc1 (centres undefined),-13,0,51*,1,15,114,i
Cc1cc(C)n(-c2nc(SCC(=O)Nc3nccs3)c3c4c(sc3n2)COC(C)(C)C4)n1,13,0,93*,0,3,77,i
O=C(COC(=O)c1ccccc1C(=O)c1ccc(Cl)c([N+](=O)[O-])c1)NC1CC1,-2,2,43*,1,3,68,i
Clc1ccc(CSc2nnc(-c3ccccn3)n2Cc2ccco2)cc1Cl,2,.,.,1,-2,.,.
O=C1OC(c2ccccc2)(c2ccc(O)cc2)c2ccccc21 (centres undefined),-5,.,43*,2,3,77,i
Cn1nnnc1SCC1=C(C(=O)O)N2C(=O)C(NC(=O)C3CC3c3ccccc3)C2SC1 (centres undefined),0,17,0,-2,10,.,.
N#Cc1ccc(-c2cccnc2)nc1SCc1ccc(Cl)cc1Cl,2,4,52*,1,-1,71,i
COc1ccc(-n2ccnc(SCC(=O)NC3CCCC3)c2=O)cc1,-1,35,6,2,-12,.,.
Cc1cccc(C(=O)NCC(=O)OCC(=O)NCCNC(=O)COC(=O)CNC(=O)c2cccc(C)c2)c1,2,1,4,1,-4,.,.
CC1CCN(C(=O)c2cc(S(=O)(=O)N3CCCCC3)c[nH]2)CC1,-1,0,1,2,4,.,.
O=C(NCc1ccon1)c1ccc(OC2CCN(CCc3ccccc3)CC2)cc1,-4,0,-7,1,0,.,.
Cc1cccc(NC(=O)N2CCC(C(=O)c3ccc(F)cc3)CC2)c1,-10,0,75*,2,-2,105,i
COc1ccc(/C=C/C(=O)c2ccccc2O)cc1,-9,0,10,1,19,.,.
O=C(N=Nc1c(O)[nH]c2ccccc12)c1cccc(S(=O)(=O)N2CCCCC2)c1,10,0,-13,5,-4,.,.
O=C(CN1CCc2ccccc2C1)Nc1ccccc1N1CCCCCC1,2,0,110*,-6,-8,97,i
CN(C)S(=O)(=O)c1ccc2c(c1)C(CC(=O)O)OC2=O (centres undefined),1,3,49*,5,9,104,i
O=C(Cn1cc2c(n1)CCCC2)NCc1ccccn1,0,4,100*,-46,-1,105,i
NS(=O)(=O)c1ccc(NC(=O)COC(=O)c2ccc(S(=O)(=O)N3CCOCC3)cc2)cc1,0,0,6,1,1,.,.
CC(C)(C)C(=O)Nc1ccccc1N1CCN(c2ccc(F)cc2)CC1,-6,0,67*,3,13,105,i
Cc1ccccc1Cn1c(C)nc2ccc([N+](=O)[O-])cc2c1=O,-2,2,4,-1,-7,.,.
SMILES,NadD block,GRK2 inh,Beta2AR agonist,SENP1 inh,ABHD5-PLIN5 inh,B2AR ag CP1,B2AR FAP counter
COC(CN(C)C(=O)c1ccc2c(c1)NC(=O)c1ccccc1S2)OC,-3,0,0,0,-5,.,.
COc1cccc(NS(=O)(=O)c2ccc3c(c2)CCCN3C(C)=O)c1,-1,0,47*,2,3,116,i
O=C(Nc1cccc(-c2nc3cccnc3s2)c1)C1c2ccccc2Oc2ccccc21,6,.,74*,0,4,44*,i
CCCC(c1nnnn1CS(=O)(=O)c1ccc(C)cc1)N1CCC(C(N)=O)CC1 (centres undefined),-2,1,12,1,0,.,.
CN(Cc1ccccc1)S(=O)(=O)c1ccccc1Br,-1,0,-1,3,-2,.,.
COc1ccc2c(COC(=O)c3ccc(C)c(S(=O)(=O)N4CCOCC4)c3)cc(=O)oc2c1,21,.,1,-37,6,.,.
Cc1cc(C(=O)NNC(=O)c2ccc(C)c([N+](=O)[O-])c2)c(C)o1,-6,.,2,2,-8,.,.
CC(=O)Nc1ccc(-c2nnc(SCc3ccc(C)cc3)n2C)cc1,1,5,42*,2,1,67,i
COc1ccccc1C(C)Nc1nc(-c2cccnc2)nc2ccccc12 (centres undefined),-4,2,8,-3,-1,112,i
COc1ccc(CCNC(=O)CSc2nnc3ccc(-c4ccccn4)nn23)cc1,1,0,-1,1,1,.,.
COc1ccc(C(=O)C(CCC(CNC(C)(C)C)C(=O)c2ccc(OC)cc2)CNC(C)(C)C)cc1 (centres undefined),0,0,54*,1,41*,80,i
O=C(CSc1nnc(-c2ccncc2)n1Cc1ccco1)N1c2ccccc2Sc2ccc(Cl)cc21,19,0,85*,-10,12,6.7*,i
OC(CNC1Cc2ccccc2C1)c1ccccc1 (centres undefined),-6,0,-10,2,-1,123,i
CCC(=O)Nc1c(-c2ccc3ccccc3c2)nc2ccccn12,-3,0,-4,2,-2,.,.
COC(=O)c1ccc(C(=O)OC)c(-n2c(=O)c3ccccc3c3ccccc3c2=O)c1,-3,1,54*,0,-1,105,i
Cc1ccc(C)c(NC(=O)Nn2cnnc2)c1,-6,0,-3,3,5,.,.
COc1ccc(NC(=O)c2cc(-c3ccncc3)nc3ccc(Br)cc23)cc1OC,-2,0,97*,0,9,90,i
CCCCOc1cccc(C(=O)Nc2ccc(NC(=O)c3ccco3)cc2)c1,2,0,69*,-1,-9,35*,i
O=C(CCC1CCN(C(=O)CC2=CCCCC2)CC1)NCc1ccc(F)cc1,3,.,.,1,-4,.,.

# Bioassay records: PubChem BioAssay, several laboratories
